Data: ChEMBL document CHEMBL4689842, “EUbOPEN Chemogenomics Library wave 1” (2021)

Test system: Fibroblast
Assay: Multiplex assay against human fibroblast
Type: toxicity, cell-based
In short: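 Imaging took place on a CQ1 microscope at 37°C and 5% CO2 once compound had been added to live cells stained at seeding with Hoechst33342, BioTracker Green Microtubule Cytoskeleton Dye, MitoTracker Red and Annexin V Alexa Fluor 680. CellPathfinder machine-learning gating classed cells as Hoechst high-intensity objects or normal cells, classed normal cells as having healthy, pyknosed or fragmented nuclei, and classed pyknosed cells as mitotic or apoptotic. Tubulin, mitochondrial-mass and membrane-permeability phenotypes are per cents of the healthy-nucleus cells.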

[1] = 12 h, 1 µM, compound concentration 1 uM, replicate 1
[2] = 12 h, 1 µM, compound concentration 1 uM, replicate 2
[3] = 12 h, 10 µM, compound concentration 10 uM, replicate 1
[4] = 12 h, 10 µM, compound concentration 10 uM, replicate 2
[5] = 24 h, 1 µM, compound concentration 1 uM, replicate 1
[6] = 24 h, 1 µM, compound concentration 1 uM, replicate 2
[7] = 24 h, 10 µM, compound concentration 10 uM, replicate 1
[8] = 24 h, 10 µM, compound concentration 10 uM, replicate 2

For C=CCn1c(=O)c2cnc(Nc3ccc(N4CCN(C)CC4)cc3)nc2n1-c1cccc(C(C)(C)O)n1 [ADAVOSERTIB], the “Population Apoptotic (%)” value [1] was 69%, the “Population Fragmented Nuclei (%)” value [1] was 28% and the “Population Healthy Nuclei (%)” value [1] was 62%. The “Population Hoechst High Intensity Objects (%)” value [1] was 15%, the “Population Membrane Permeable-Phenotype (%)” value [1] was 7% and the “Population Mitochondria Different-Phenotype (%)” value [1] was 4%. The “Population Mitotic Cells (%)” value [1] was 30%, the “Population Normal (%)” value [1] was 84% and the “Population Pyknosed Nuclei (%)” value [1] was 8%. The “Population Tubulin-Different-Phenotype (%)” value [1] was 6%, the “Total Cell Count” value [1] was 178 and the “Population Apoptotic (%)” value [2] was 50%. For the same compound, the “Population Fragmented Nuclei (%)” value [2] was 48%, the “Population Healthy Nuclei (%)” value [2] was 37% and the “Population Hoechst High Intensity Objects (%)” value [2] was 35%. For the same compound, the “Population Membrane Permeable-Phenotype (%)” value [2] was 9%, the “Population Mitochondria Different-Phenotype (%)” value [2] was 19% and the “Population Mitotic Cells (%)” value [2] was 50%. For the same compound, the “Population Normal (%)” value [2] was 64%, the “Population Pyknosed Nuclei (%)” value [2] was 14% and the “Population Tubulin-Different-Phenotype (%)” value [2] was 19%. The “Total Cell Count” value [2] was 87, the “Population Apoptotic (%)” value [3] was 44% and the “Population Fragmented Nuclei (%)” value [3] was 29%. The “Population Healthy Nuclei (%)” value [3] was 46%, the “Population Hoechst High Intensity Objects (%)” value [3] was 14% and the “Population Membrane Permeable-Phenotype (%)” value [3] was 8%. For the same compound, the “Population Mitochondria Different-Phenotype (%)” value [3] was 5%, the “Population Mitotic Cells (%)” value [3] was 55% and the “Population Normal (%)” value [3] was 85%. For the same compound, the “Population Pyknosed Nuclei (%)” value [3] was 24%, the “Population Tubulin-Different-Phenotype (%)” value [3] was 23% and the “Total Cell Count” value [3] was 218. For the same compound, the “Population Apoptotic (%)” value [4] was 75%, the “Population Fragmented Nuclei (%)” value [4] was 55% and the “Population Healthy Nuclei (%)” value [4] was 36%. For the same compound, the “Population Hoechst High Intensity Objects (%)” value [4] was 41%, the “Population Membrane Permeable-Phenotype (%)” value [4] was 17% and the “Population Mitochondria Different-Phenotype (%)” value [4] was 23%. The “Population Mitotic Cells (%)” value [4] was 25%, the “Population Normal (%)” value [4] was 58% and the “Population Pyknosed Nuclei (%)” value [4] was 8%. The “Population Tubulin-Different-Phenotype (%)” value [4] was 35%, the “Total Cell Count” value [4] was 81 and the “Population Apoptotic (%)” value [5] was 83%. The “Population Fragmented Nuclei (%)” value [5] was 27%, the “Population Healthy Nuclei (%)” value [5] was 60% and the “Population Hoechst High Intensity Objects (%)” value [5] was 18%. For the same compound, the “Population Membrane Permeable-Phenotype (%)” value [5] was 6%, the “Population Mitochondria Different-Phenotype (%)” value [5] was 9% and the “Population Mitotic Cells (%)” value [5] was 16%. For the same compound, the “Population Normal (%)” value [5] was 81%, the “Population Pyknosed Nuclei (%)” value [5] was 11% and the “Population Tubulin-Different-Phenotype (%)” value [5] was 7%. For the same compound, the “Total Cell Count” value [5] was 187, the “Population Apoptotic (%)” value [6] was 25% and the “Population Fragmented Nuclei (%)” value [6] was 51%. For the same compound, the “Population Healthy Nuclei (%)” value [6] was 41%, the “Population Hoechst High Intensity Objects (%)” value [6] was 29% and the “Population Membrane Permeable-Phenotype (%)” value [6] was 4%. For the same compound, the “Population Mitochondria Different-Phenotype (%)” value [6] was 8%, the “Population Mitotic Cells (%)” value [6] was 75% and the “Population Normal (%)” value [6] was 70%. For the same compound, the “Population Pyknosed Nuclei (%)” value [6] was 6%, the “Population Tubulin-Different-Phenotype (%)” value [6] was 12% and the “Total Cell Count” value [6] was 82. For the same compound, the “Population Apoptotic (%)” value [7] was 56%, the “Population Fragmented Nuclei (%)” value [7] was 30% and the “Population Healthy Nuclei (%)” value [7] was 47%. For the same compound, the “Population Hoechst High Intensity Objects (%)” value [7] was 20%, the “Population Membrane Permeable-Phenotype (%)” value [7] was 4% and the “Population Mitochondria Different-Phenotype (%)” value [7] was 10%. For the same compound, the “Population Mitotic Cells (%)” value [7] was 43%, the “Population Normal (%)” value [7] was 79% and the “Population Pyknosed Nuclei (%)” value [7] was 21%. For the same compound, the “Population Tubulin-Different-Phenotype (%)” value [7] was 21%, the “Total Cell Count” value [7] was 241 and the “Population Apoptotic (%)” value [8] was 100%. For the same compound, the “Population Fragmented Nuclei (%)” value [8] was 61%, the “Population Healthy Nuclei (%)” value [8] was 35% and the “Population Hoechst High Intensity Objects (%)” value [8] was 29%. For the same compound, the “Population Membrane Permeable-Phenotype (%)” value [8] was 9%, the “Population Mitochondria Different-Phenotype (%)” value [8] was 9% and the “Population Mitotic Cells (%)” value [8] was 0%. The “Population Normal (%)” value [8] was 70%, the “Population Pyknosed Nuclei (%)” value [8] was 3% and the “Population Tubulin-Different-Phenotype (%)” value [8] was 28%. For the same compound, the “Total Cell Count” value [8] was 84.

CCCS(=O)(=O)Nc1ccc(F)c(C(=O)c2c[nH]c3ncc(Cl)cc23)c1F [PLX-4720] was tested, and the “Population Apoptotic (%)” value [1] was 55%, the “Population Fragmented Nuclei (%)” value [1] was 20% and the “Population Healthy Nuclei (%)” value [1] was 62%. For the same compound, the “Population Hoechst High Intensity Objects (%)” value [1] was 10%, the “Population Membrane Permeable-Phenotype (%)” value [1] was 5% and the “Population Mitochondria Different-Phenotype (%)” value [1] was 6%. The “Population Mitotic Cells (%)” value [1] was 44%, the “Population Normal (%)” value [1] was 89% and the “Population Pyknosed Nuclei (%)” value [1] was 17%. For the same compound, the “Population Tubulin-Different-Phenotype (%)” value [1] was 14%, the “Total Cell Count” value [1] was 234 and the “Population Apoptotic (%)” value [2] was 28%. For the same compound, the “Population Fragmented Nuclei (%)” value [2] was 56%, the “Population Healthy Nuclei (%)” value [2] was 31% and the “Population Hoechst High Intensity Objects (%)” value [2] was 29%. The “Population Membrane Permeable-Phenotype (%)” value [2] was 22%, the “Population Mitochondria Different-Phenotype (%)” value [2] was 11% and the “Population Mitotic Cells (%)” value [2] was 71%. For the same compound, the “Population Normal (%)” value [2] was 70%, the “Population Pyknosed Nuclei (%)” value [2] was 12% and the “Population Tubulin-Different-Phenotype (%)” value [2] was 27%. The “Total Cell Count” value [2] was 81, the “Population Apoptotic (%)” value [3] was 65% and the “Population Fragmented Nuclei (%)” value [3] was 23%. The “Population Healthy Nuclei (%)” value [3] was 63%, the “Population Hoechst High Intensity Objects (%)” value [3] was 13% and the “Population Membrane Permeable-Phenotype (%)” value [3] was 3%. The “Population Mitotic Cells (%)” value [3] was 34%, the “Population Normal (%)” value [3] was 86% and the “Population Pyknosed Nuclei (%)” value [3] was 13%. For the same compound, the “Population Tubulin-Different-Phenotype (%)” value [3] was 5%, the “Total Cell Count” value [3] was 254 and the “Population Apoptotic (%)” value [4] was 60%. The “Population Fragmented Nuclei (%)” value [4] was 65%, the “Population Healthy Nuclei (%)” value [4] was 26% and the “Population Hoechst High Intensity Objects (%)” value [4] was 36%. For the same compound, the “Population Membrane Permeable-Phenotype (%)” value [4] was 6%, the “Population Mitochondria Different-Phenotype (%)” value [4] was 6% and the “Population Mitotic Cells (%)” value [4] was 40%. The “Population Normal (%)” value [4] was 63%, the “Population Pyknosed Nuclei (%)” value [4] was 8% and the “Population Tubulin-Different-Phenotype (%)” value [4] was 0%. For the same compound, the “Total Cell Count” value [4] was 95, the “Population Apoptotic (%)” value [5] was 53% and the “Population Fragmented Nuclei (%)” value [5] was 25%. The “Population Healthy Nuclei (%)” value [5] was 61%, the “Population Hoechst High Intensity Objects (%)” value [5] was 11% and the “Population Membrane Permeable-Phenotype (%)” value [5] was 7%. The “Population Mitochondria Different-Phenotype (%)” value [5] was 10%, the “Population Mitotic Cells (%)” value [5] was 46% and the “Population Normal (%)” value [5] was 88%. The “Population Pyknosed Nuclei (%)” value [5] was 12%, the “Population Tubulin-Different-Phenotype (%)” value [5] was 22% and the “Total Cell Count” value [5] was 249. For the same compound, the “Population Apoptotic (%)” value [6] was 25%, the “Population Fragmented Nuclei (%)” value [6] was 47% and the “Population Healthy Nuclei (%)” value [6] was 34%. The “Population Hoechst High Intensity Objects (%)” value [6] was 40%, the “Population Membrane Permeable-Phenotype (%)” value [6] was 13% and the “Population Mitochondria Different-Phenotype (%)” value [6] was 6%. For the same compound, the “Population Mitotic Cells (%)” value [6] was 75%, the “Population Normal (%)” value [6] was 59% and the “Population Pyknosed Nuclei (%)” value [6] was 18%. The “Population Tubulin-Different-Phenotype (%)” value [6] was 13%, the “Total Cell Count” value [6] was 74 and the “Population Apoptotic (%)” value [7] was 70%. The “Population Fragmented Nuclei (%)” value [7] was 23%, the “Population Healthy Nuclei (%)” value [7] was 63% and the “Population Hoechst High Intensity Objects (%)” value [7] was 18%. For the same compound, the “Population Membrane Permeable-Phenotype (%)” value [7] was 3%, the “Population Mitochondria Different-Phenotype (%)” value [7] was 4% and the “Population Mitotic Cells (%)” value [7] was 29%. The “Population Normal (%)” value [7] was 81%, the “Population Pyknosed Nuclei (%)” value [7] was 12% and the “Population Tubulin-Different-Phenotype (%)” value [7] was 1%. For the same compound, the “Total Cell Count” value [7] was 271, the “Population Apoptotic (%)” value [8] was 50% and the “Population Fragmented Nuclei (%)” value [8] was 64%. The “Population Healthy Nuclei (%)” value [8] was 29%, the “Population Hoechst High Intensity Objects (%)” value [8] was 31% and the “Population Membrane Permeable-Phenotype (%)” value [8] was 10%. For the same compound, the “Population Mitochondria Different-Phenotype (%)” value [8] was 10%, the “Population Mitotic Cells (%)” value [8] was 50% and the “Population Normal (%)” value [8] was 68%. The “Population Pyknosed Nuclei (%)” value [8] was 5%, the “Population Tubulin-Different-Phenotype (%)” value [8] was 10% and the “Total Cell Count” value [8] was 98.
